Bioassay records deposited in PubChem BioAssay by The Scripps Research Institute Molecular Screening Center.
RORA inh: inhibitors of human nuclear receptor RORA | CHO-K1 Gal4-RORA LBD luciferase reporter, luminescence | inhibition, % at 10 µM | 65,000 tested, 0.43% active;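 active = inhibition above the mean of all tested compounds plus 3 SD, cut at about 52% in these data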;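 note: 0% = RORA-transfected cells with DMSO and 100% = mock-transfected cells lacking RORA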
Target sequence (P35398 whole entry, looked up, the tested form may be a part): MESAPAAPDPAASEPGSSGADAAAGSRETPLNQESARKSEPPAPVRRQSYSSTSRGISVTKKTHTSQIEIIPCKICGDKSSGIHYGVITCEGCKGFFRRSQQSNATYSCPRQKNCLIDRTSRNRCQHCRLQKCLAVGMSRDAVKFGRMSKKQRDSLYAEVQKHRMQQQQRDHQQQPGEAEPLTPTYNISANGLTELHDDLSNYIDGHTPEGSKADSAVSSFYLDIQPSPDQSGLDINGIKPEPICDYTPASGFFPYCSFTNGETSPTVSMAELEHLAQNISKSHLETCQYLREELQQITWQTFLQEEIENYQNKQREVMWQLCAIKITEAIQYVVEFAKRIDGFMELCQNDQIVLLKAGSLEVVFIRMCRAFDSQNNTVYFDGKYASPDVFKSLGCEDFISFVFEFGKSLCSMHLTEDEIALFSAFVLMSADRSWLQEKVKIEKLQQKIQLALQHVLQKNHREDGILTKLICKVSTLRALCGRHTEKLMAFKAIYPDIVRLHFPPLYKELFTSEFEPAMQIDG
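System: transiently transfected CHO-K1 cells, Gal4-DBD/human RORA-LBD fusion plus 5xGal4-luciferase reporter. Doses: one dose of 10 µM final. Timing: 20 h compound treatment, 37 °C. Measured by: luminescence. Evaluation: % inhibition of basal luciferase versus +RORA/-RORA DMSO controls. Benchmarks: mock-transfected cells as 100%, +RORA DMSO cells as 0%. Replicates: single test per compound.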
Active calls of the source: *. Many of the other results were omitted from the sample, so hits are more common in it than they were.

SMILES	RORA inh
C=CCn1c(C)cc(C(=O)COc2nncc3ccccc23)c1C	-80
O=C1/C(=C/Nc2ccc3c(c2)OCO3)CCc2ccccc21	72*
Brc1cccc(C2CC(c3ccccc3)n3nnnc3N2)c1 (centres undefined)	-5
CC(C)C1N(S(=O)(=O)c2ccccc2)CCN1S(=O)(=O)c1ccccc1	-14
Cc1ccc(CS(=O)(=O)CCC(=O)NCCCN2CCCC2=O)cc1	-3
CC1(C)CC(=O)C2=C(C1)Oc1nc3ccccc3cc1C2C(C#N)C#N (centres undefined)	72*
CSC1=NC(NCCCO)c2c(sc3c2CC(C)(C)OC3)N1 (centres undefined)	-13
Cn1nc(CC(=O)Nc2ccc3c(c2)OCCO3)c2ccccc2c1=O	75*
CCOCC(=O)Nc1nnc(C2CCCCC2)s1	-50
COc1ccc(NC(=O)CSc2nnc(Cn3c(=O)sc4ccccc43)n2C)c(OC)c1	-14
COc1cc(OC)cc(-c2nnc(SCC(=O)N(Cc3ccccc3)C(C)(C)C)o2)c1	13
COc1ccccc1NC(=O)COC(=O)CNC(=O)c1ccc(OC)c(OC)c1	8
Cn1c(NC(=O)C2c3ccccc3Oc3ccccc32)cc(=O)n(C)c1=O	-19
Cc1ccc(S(=O)(=O)N(C)Cc2ccc(-c3nnc4n3CCC4)cc2)cc1	14
COc1ccc(CNC(=O)C2CSC(=O)C2)cc1 (centres undefined)	11
Cc1ccc(-c2cc3nc(C)cc(NCc4ccco4)n3n2)cc1	-59
COc1cccc(-c2noc(-c3cccs3)n2)c1	-66
CSc1cccc(NS(=O)(=O)c2cccc3nsnc23)c1	-16
O=C(NCCCn1ccnc1)c1cc(-c2cccs2)on1	-92
c1ccc(-c2noc(CN3CCN(c4ccccc4)CC3)n2)cc1	9
CC(=O)Nc1ccccc1OCC(=O)c1cc(C)n(Cc2cccs2)c1C	89*
O=S(=O)(NC1CC2CCC1C2)c1ccc(Br)s1 (centres undefined)	13
O=C(CCCOc1ccccc1)Nc1ccc2c(c1)OCCO2	4
CCOC(=O)c1[nH]c(C)c(C(=O)c2cc(F)ccc2F)c1C	8
CCOC(=O)c1c(C)[nH]c(C(=O)C(C)OC(=O)c2cccc(OCc3c(C)noc3C)c2)c1C (centres undefined)	56*
SMILES	RORA inh
COc1cccc2sc(Nc3nc(-c4ccccn4)cs3)nc12	69*
O=C(COC(=O)c1cc(=O)[nH]c2ccccc12)NC(=O)NC1CCCCC1	18
Nc1ccc(-c2nc3c(Cl)cc(N)cc3[nH]2)cc1	79*
COc1ccc(/C=N\n2nnc3ccccc32)cc1	74*
CSCCC(CO)NC(=O)OCc1ccccc1 (centres undefined)	16
CCOc1ccc(-c2cc(CCCC(=O)NCCCOC)no2)cc1	58*
Cc1ccc(-n2c(SCC(=O)Nc3ccc4cn[nH]c4c3)nnc2-c2ccco2)cc1	0
Cc1cc2ccccc2c(=O)n1CC(=O)Nc1ccc2c(c1)OCO2	3
COc1ccccc1C(=O)Nc1c2c(nn1-c1cccc(C)c1C)CS(=O)(=O)C2	20
Cc1ccc2nc(NC3=NCN(CCN4CCOCC4)CN3)nc(C)c2c1	-8
Clc1ccc(OCCN2CCN(c3ncnc4sccc34)CC2)cc1	81*
c1ccc(-c2nc(N3CCCCCC3)c3ccccc3n2)nc1	79*
CC1(C)CC(=O)C(C=NCC2CCCO2)=C(O)C1 (centres undefined)	0
O=C(O)C1CCN(C(=O)NC2CCCCC2)CC1	10
O=C1C(=O)N(CCCn2ccnc2)C(c2cccnc2)/C1=C(/O)c1ccccc1 (centres undefined)	-10
CC(=O)Nc1nc2ccc(-c3nc4ccccc4o3)cc2s1	-69
COC(=O)c1ccccc1NC(=O)CN1CCC(NC(=O)c2ccccc2C)CC1	-12
COC(=O)c1ccc(-c2ccc(CNCC(O)c3ccccc3)o2)cc1 (centres undefined)	-11
O=C(O)c1cccc(S(=O)(=O)N2CCSCC2)c1	3
c1ccc2c(c1)[nH]c1nc3nncn3nc12	-2
CCOC(=O)c1ccc(NS(=O)(=O)N2CCCCCC2)cc1	-49
Cc1noc(C)c1S(=O)(=O)Nc1ccc(C(=O)N2CCN(c3ccc(Cl)cc3)CC2)cc1	60*
CSCCC(NC=C1C(=O)OC(C)(C)OC1=O)C(=O)O (centres undefined)	9
C=CCN(CC(=O)NCc1ccccc1)C(=O)c1csnn1	13
CCCCc1ccc(NC(=O)C2CCCO2)cc1 (centres undefined)	-76
SMILES	RORA inh
COc1ccc(NC(=O)CCCC2=NS(=O)(=O)c3ccccc3N2)cc1	6
COc1cccc(Cn2c(NCc3ccco3)nc3c2c(=O)n(C)c(=O)n3C)c1	62*
O=C(NCC12CC3CC(CC(C3)C1)C2)c1cc2n(n1)C(C(F)(F)F)CC(c1ccco1)N2 (centres undefined)	-5
O=C(Cc1ccccc1)CC1(O)C(=O)Nc2ccccc21 (centres undefined)	4
CCS(=O)(=O)n1nc(-c2ccccc2)cc1N	0
Fc1ccc(-c2nnc(NC3=NCCCCC3)o2)cc1	73*
Cc1ccc(NC(=O)Cc2nn(C)c(=O)c3ccccc23)cc1F	76*
Cc1ccc(-c2noc(CCC(=O)NCc3ccc4c(c3)OCO4)n2)cc1	25
Oc1ccc(-c2nnc(SCC3CCCCC3)o2)cc1	-59
CN(C)C(=O)CCc1nc(-c2ccc(C(C)(C)C)cc2)no1	82*
CCn1c(NCc2ccccn2)nc2c1c(=O)n(C)c(=O)n2C	-2
COC(=O)COc1nc(C)c(Br)c(OC)n1	3
O=S(=O)(c1ccc(NC2CCCCC2)cc1)N1CCOCC1	12
COc1ccc(-c2cc(=O)c3ccccc3s2)cc1	-23
Cc1cc(NC(=O)c2noc3c2CCCCC3)no1	-58
CCC(C)NC(=O)c1cc(-c2ccc(OC)cc2)on1 (centres undefined)	-60
C=CCC1CCCCC12NC(=O)NC2=O (centres undefined)	-3
Cc1cc(C(=O)CSc2nnc(-c3ccco3)o2)c(C)n1Cc1ccco1	2
CCCCNc1ncnc2c1cnn2-c1ccc(Cl)cc1	-109
CC1=CCC(COC(=O)Nc2ccccc2)CC1 (centres undefined)	-90
COc1cc2c(cc1OC)C(=NCCC(=O)O)NC(C)(C)C2	3
Cc1ccccc1NC(=O)c1cnc2ccccn2c1=O	54*
Cc1ccc2nc(C(F)(F)F)c(C#N)c(N)c2c1	57*
NC(=O)c1ccc(NC(=O)CCCc2nc(-c3ccccc3Cl)no2)cc1	0
COc1ccccc1-c1nnc(NC(=O)c2ccc(S(=O)(=O)N(C)C)cc2)o1	-7
SMILES	RORA inh
O=C(Nc1ccc2c(c1)OCO2)c1cccc(F)c1	-52
CC(=O)OC1=C(C#N)Cn2ccc3cccc1c32	-4
CCOC(=O)Cc1csc(NC(=O)CSc2nnc(-c3ccc(OC)cc3)n2C)n1	-6
Cc1ccc(OCC(=O)N2CCC(N3CCCCCC3)CC2)cc1	-8
CCOC(=O)c1c(C)[nH]c(C)c1C(=O)CSc1nnc(-c2ccncc2)n1C	5
CCN(CC)c1ccc(NC(=O)C2CC3CCC2C3)cc1 (centres undefined)	-55
COc1cccc(Nc2nc(-c3sc(N)nc3C)cs2)c1	-27
N#Cc1c(NC(=O)CSc2ncn[nH]2)sc2c1CCCCC2	88*
COCc1nc(-c2ccc(-c3ccccc3)nc2OC)no1	-72
CCCCn1c(SCc2nnc(-c3ccccc3)o2)nc2c1c(=O)n(C)c(=O)n2C	6
Cc1nn(Cc2nc(-c3cccs3)no2)c(C)c1Br	-4
